In ChEMBL document CHEMBL1144570, “C6-(N,N-butyl-methyl-heptanamide) derivatives of estrone and estradiol as inhibitors of type 1 17beta-hydroxysteroid dehydrogenase: Chemical synthesis and biological evaluation” (2007):
The source made the active and inactive calls. The rule behind the calls is not given here.

What follows are molecules tested on T47D (assay: Effect on cell proliferation of estrogen-starved ER expressing T47D cells at 1 uM relative to control after 10 days). Settings: Homo sapiens.
Assay type: functional, cell-based
How it was run: (§1)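 Cells were moved to medium with insulin (50 ng/mL) and 5% dextran-coated charcoal-treated FBS to remove estrogens, then seeded at 3000 cells/well. After 48 h, inhibitor dilutions in growth medium were added, with medium replaced every 2 days. Cells were grown 10 days in triplicate. Growth was read with the CellTiter 96 AQueous assay and expressed as % of control (100%).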

Row | SMILES | Activity
1 | CCCCN(C)C(=O)CCCCCC[C@@H]1C[C@@H]2[C@H](CC[C@]3(C)[C@@H](O)CC[C@@H]23)c2cc(OC)c(O)cc21 | inactive

Each molecule was assayed against T1, 17-beta-hydroxysteroid dehydrogenase type 1 (Homo sapiens) (UniProt P14061) (assay: Inhibition of 17beta-HSD1 over-expressed in intact T47D cells at 10 uM). Settings: not given.
T1 sequence (whole entry): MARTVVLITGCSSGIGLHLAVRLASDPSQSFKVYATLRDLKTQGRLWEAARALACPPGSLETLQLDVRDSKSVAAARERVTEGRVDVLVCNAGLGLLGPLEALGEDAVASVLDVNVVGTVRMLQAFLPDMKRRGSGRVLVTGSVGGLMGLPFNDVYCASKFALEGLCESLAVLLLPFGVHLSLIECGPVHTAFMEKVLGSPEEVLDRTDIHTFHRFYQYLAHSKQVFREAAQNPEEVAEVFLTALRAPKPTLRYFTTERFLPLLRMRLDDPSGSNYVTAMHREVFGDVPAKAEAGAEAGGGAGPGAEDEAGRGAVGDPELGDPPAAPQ
Assay type: cell-based
How it was run: (§2)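 Intact T-47D cells, which express endogenous type 1 17β-HSD, were seeded at 3×10^4 cells/well in proliferation assay medium. After 48 h, [4-14C]-E1 (60 nM) and inhibitor in ethanol (0.5% v/v) were added in fresh medium for 24 h. Labelled E1 and E2 were extracted and quantified. Values are the mean of two experiments in triplicate, SD < ±5%.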

Row | inhibition | SMILES
2 | 93% | C[C@]12CC[C@@H]3c4ccc(O)cc4CC[C@H]3[C@@H]1CCC2=O
3 | 71% | CCCCN(C)C(=O)CCCCCC[C@H]1C[C@@H]2[C@H](CC[C@]3(C)C(=O)CC[C@@H]23)c2ccc(O)cc21
4 | 81% | CCCCN(C)C(=O)CCCCCC[C@@H]1C[C@@H]2[C@H](CC[C@]3(C)[C@@H](O)CC[C@@H]23)c2cc(OC)c(O)cc21

The molecules below were run on T47D (assay: Increase in cell growth of estrogen-starved ER expressing T47D cells at 0.01 uM relative to control after 10 days). Settings: not given.
Assay type: functional, Homo sapiens
How it was run: as §1

Row | SMILES | Activity
5 | CCCCN(C)C(=O)CCCCCC[C@@H]1C[C@@H]2[C@H](CC[C@]3(C)[C@@H](O)CC[C@@H]23)c2cc(OC)c(O)cc21 | 2.3

Each molecule was assayed against T1, 17-beta-hydroxysteroid dehydrogenase type 1 (Homo sapiens) (assay: Inhibition of 17beta-HSD1 over-expressed in homogenated HEK293 cells at 0.1 uM). Settings: not given.
Assay type: cell-based
How it was run: (§3)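 Homogenate of HEK-293 cells overexpressing type 1 17β-HSD. Reductive conversion of E1 (100 nM) to E2 with NADH cofactor. Percent inhibition from one run in triplicate, SD < ±5%.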

Row | inhibition | SMILES
6 | 19% | C[C@]12CC[C@@H]3c4ccc(O)cc4CC[C@H]3[C@@H]1CCC2=O
7 | 3% | CCCCN(C)C(=O)CCCCCC[C@H]1C[C@@H]2[C@H](CC[C@]3(C)C(=O)CC[C@@H]23)c2ccc(O)cc21

Each molecule was assayed against T2, 3-keto-steroid reductase/17-beta-hydroxysteroid dehydrogenase 7 (Homo sapiens) (UniProt P56937) (assay: Inhibition of 17beta-HSD7 over-expressed in intact HEK293 cells at 1 uM). Settings: not given.
T2 sequence (whole entry): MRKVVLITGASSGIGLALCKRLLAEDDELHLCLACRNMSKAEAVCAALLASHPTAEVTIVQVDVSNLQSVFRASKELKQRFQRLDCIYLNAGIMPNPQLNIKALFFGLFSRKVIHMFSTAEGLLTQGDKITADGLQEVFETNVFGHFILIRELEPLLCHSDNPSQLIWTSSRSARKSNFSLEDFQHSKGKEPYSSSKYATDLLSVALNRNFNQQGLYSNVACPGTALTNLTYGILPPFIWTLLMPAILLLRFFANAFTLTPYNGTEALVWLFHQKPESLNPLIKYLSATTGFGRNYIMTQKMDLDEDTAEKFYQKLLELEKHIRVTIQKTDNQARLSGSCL
Assay type: cell-based
How it was run: (§4)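 Intact transfected HEK-293 cells expressing type 7 17β-HSD. Inhibition of reductive conversion of E1 (60 nM) to E2. One run in triplicate, SD < ±5%.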

Row | inhibition | SMILES
8 | 0% | C[C@]12CC[C@@H]3c4ccc(O)cc4CC[C@H]3[C@@H]1CCC2=O
9 | 5% | CCCCN(C)C(=O)CCCCCC[C@H]1C[C@@H]2[C@H](CC[C@]3(C)C(=O)CC[C@@H]23)c2ccc(O)cc21
10 | 0% | CCCCN(C)C(=O)CCCCCC[C@@H]1C[C@@H]2[C@H](CC[C@]3(C)[C@@H](O)CC[C@@H]23)c2cc(OC)c(O)cc21

The molecules below were run against T1, 17-beta-hydroxysteroid dehydrogenase type 1 (Homo sapiens) (assay: Inhibition of 17beta-HSD1 over-expressed in intact HEK293 cells at 0.1 uM). Settings: not given.
Assay type: cell-based
How it was run: (§5)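 Transfected HEK-293 cells expressing type 1 17β-HSD were plated at 5000 cells/well. Inhibitors were added in ethanol and incubated 24 h. [4-14C]-E1 (60 nM) was then added for 15 min. Labelled E1 and E2 were extracted from the medium and quantified. Values are the mean of five experiments in quadruplicate, SD < ±8%.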

Row | inhibition | SMILES
11 | 8% | C[C@]12CC[C@@H]3c4ccc(O)cc4CC[C@H]3[C@@H]1CCC2=O
12 | 3% | CCCCN(C)C(=O)CCCCCC[C@H]1C[C@@H]2[C@H](CC[C@]3(C)C(=O)CC[C@@H]23)c2ccc(O)cc21
13 | 13% | CCCCN(C)C(=O)CCCCCC[C@@H]1C[C@@H]2[C@H](CC[C@]3(C)[C@@H](O)CC[C@@H]23)c2cc(OC)c(O)cc21

These molecules were tested against T1, 17-beta-hydroxysteroid dehydrogenase type 1 (Homo sapiens) (assay: Inhibition of 17beta-HSD1 overexpressed in homogenated HEK293 cells at 1 uM). Settings: not given.
Assay type: cell-based
How it was run: as §3

Row | inhibition | SMILES
14 | 59% | C[C@]12CC[C@@H]3c4ccc(O)cc4CC[C@H]3[C@@H]1CCC2=O
15 | 16% | CCCCN(C)C(=O)CCCCCC[C@H]1C[C@@H]2[C@H](CC[C@]3(C)C(=O)CC[C@@H]23)c2ccc(O)cc21

What follows are molecules tested against T1, 17-beta-hydroxysteroid dehydrogenase type 1 (Homo sapiens) (assay: Inhibition of 17beta-HSD1 over-expressed in intact T47D cells at 0.1 uM). Settings: not given.
Assay type: cell-based
How it was run: as §2

Row | inhibition | SMILES
16 | 36% | C[C@]12CC[C@@H]3c4ccc(O)cc4CC[C@H]3[C@@H]1CCC2=O
17 | 7% | CCCCN(C)C(=O)CCCCCC[C@H]1C[C@@H]2[C@H](CC[C@]3(C)C(=O)CC[C@@H]23)c2ccc(O)cc21
18 | 11% | CCCCN(C)C(=O)CCCCCC[C@@H]1C[C@@H]2[C@H](CC[C@]3(C)[C@@H](O)CC[C@@H]23)c2cc(OC)c(O)cc21

The molecules below were run on MCF7 (assay: Increase in cell growth of estrogen-starved ER expressing MCF7 cells at 0.01 uM relative to control after 10 days). Settings: not given.
Assay type: functional, Homo sapiens
How it was run: as §1

Row | SMILES | Activity
19 | CCCCN(C)C(=O)CCCCCC[C@@H]1C[C@@H]2[C@H](CC[C@]3(C)[C@@H](O)CC[C@@H]23)c2cc(OC)c(O)cc21 | 1.7

What follows are molecules tested against T1, 17-beta-hydroxysteroid dehydrogenase type 1 (Homo sapiens) (assay: Inhibition of 17beta-HSD1 over-expressed in intact T47D cells at 1 uM). Settings: not given.
Assay type: cell-based
How it was run: as §2

Row | inhibition | SMILES
20 | 85% | C[C@]12CC[C@@H]3c4ccc(O)cc4CC[C@H]3[C@@H]1CCC2=O
21 | 19% | CCCCN(C)C(=O)CCCCCC[C@H]1C[C@@H]2[C@H](CC[C@]3(C)C(=O)CC[C@@H]23)c2ccc(O)cc21
22 | 32% | CCCCN(C)C(=O)CCCCCC[C@@H]1C[C@@H]2[C@H](CC[C@]3(C)[C@@H](O)CC[C@@H]23)c2cc(OC)c(O)cc21

These molecules were tested against T1, 17-beta-hydroxysteroid dehydrogenase type 1 (Homo sapiens) (assay: Inhibition of 17beta-HSD1 over-expressed in intact HEK293 cells at 1 uM). Settings: not given.
Assay type: cell-based
How it was run: as §5

Row | inhibition | SMILES
23 | 38% | C[C@]12CC[C@@H]3c4ccc(O)cc4CC[C@H]3[C@@H]1CCC2=O
24 | 5% | CCCCN(C)C(=O)CCCCCC[C@H]1C[C@@H]2[C@H](CC[C@]3(C)C(=O)CC[C@@H]23)c2ccc(O)cc21
25 | 15% | CCCCN(C)C(=O)CCCCCC[C@@H]1C[C@@H]2[C@H](CC[C@]3(C)[C@@H](O)CC[C@@H]23)c2cc(OC)c(O)cc21

What follows are molecules tested on MCF7 (assay: Increase in cell growth of estrogen-starved ER expressing MCF7 cells at 1 uM relative to control after 10 days). Settings: not given.
Assay type: functional, Homo sapiens
How it was run: as §1

Row | SMILES | Activity
26 | CCCCN(C)C(=O)CCCCCC[C@@H]1C[C@@H]2[C@H](CC[C@]3(C)[C@@H](O)CC[C@@H]23)c2cc(OC)c(O)cc21 | 1.1

What follows are molecules tested against T3, Very-long-chain 3-oxoacyl-CoA reductase (Homo sapiens) (UniProt Q53GQ0) (assay: Inhibition of 17beta-HSD12 over-expressed in intact HEK293 cells at 1 uM). Settings: not given.
T3 sequence (whole entry): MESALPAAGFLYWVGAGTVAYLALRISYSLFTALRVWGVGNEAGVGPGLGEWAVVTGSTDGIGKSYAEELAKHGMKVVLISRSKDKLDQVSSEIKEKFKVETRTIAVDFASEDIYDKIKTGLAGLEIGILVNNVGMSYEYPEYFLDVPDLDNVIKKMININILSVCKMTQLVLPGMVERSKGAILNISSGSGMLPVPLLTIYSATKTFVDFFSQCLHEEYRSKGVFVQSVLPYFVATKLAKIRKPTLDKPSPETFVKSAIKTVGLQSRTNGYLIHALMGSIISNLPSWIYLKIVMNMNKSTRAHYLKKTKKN
Assay type: cell-based
How it was run: (§6)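 Transfected HEK-293 cells expressing type 12 17β-HSD were plated at 1.5×10^5 cells/well. Inhibitor in ethanol plus [4-14C]-E1 (60 nM) were added in fresh medium for 24 h. E1 to E2 conversion was quantified after steroid extraction. Values are the mean of two experiments in triplicate, SD < ±5%.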

Row | inhibition | SMILES
27 | 0% | C[C@]12CC[C@@H]3c4ccc(O)cc4CC[C@H]3[C@@H]1CCC2=O
28 | 3% | CCCCN(C)C(=O)CCCCCC[C@H]1C[C@@H]2[C@H](CC[C@]3(C)C(=O)CC[C@@H]23)c2ccc(O)cc21
29 | 0% | CCCCN(C)C(=O)CCCCCC[C@@H]1C[C@@H]2[C@H](CC[C@]3(C)[C@@H](O)CC[C@@H]23)c2cc(OC)c(O)cc21

These molecules were tested against T3, Very-long-chain 3-oxoacyl-CoA reductase (Homo sapiens) (assay: Inhibition of 17beta-HSD12 over-expressed in intact HEK293 cells at 10 uM). Settings: not given.
Assay type: cell-based
How it was run: as §6

Row | inhibition | SMILES
30 | 0% | C[C@]12CC[C@@H]3c4ccc(O)cc4CC[C@H]3[C@@H]1CCC2=O
31 | 44% | CCCCN(C)C(=O)CCCCCC[C@H]1C[C@@H]2[C@H](CC[C@]3(C)C(=O)CC[C@@H]23)c2ccc(O)cc21
32 | 22% | CCCCN(C)C(=O)CCCCCC[C@@H]1C[C@@H]2[C@H](CC[C@]3(C)[C@@H](O)CC[C@@H]23)c2cc(OC)c(O)cc21

What follows are molecules tested against T2, 3-keto-steroid reductase/17-beta-hydroxysteroid dehydrogenase 7 (Homo sapiens) (assay: Inhibition of 17beta-HSD7 over-expressed in intact HEK293 cells at 10 uM). Settings: not given.
Assay type: cell-based
How it was run: as §4

Row | inhibition | SMILES
33 | 0% | C[C@]12CC[C@@H]3c4ccc(O)cc4CC[C@H]3[C@@H]1CCC2=O
34 | 29% | CCCCN(C)C(=O)CCCCCC[C@H]1C[C@@H]2[C@H](CC[C@]3(C)C(=O)CC[C@@H]23)c2ccc(O)cc21
35 | 17% | CCCCN(C)C(=O)CCCCCC[C@@H]1C[C@@H]2[C@H](CC[C@]3(C)[C@@H](O)CC[C@@H]23)c2cc(OC)c(O)cc21

Each molecule was assayed against T1, 17-beta-hydroxysteroid dehydrogenase type 1 (Homo sapiens) (assay: Inhibition of 17beta-HSD1 over-expressed in intact HEK293 cells at 10 uM). Settings: not given.
Assay type: cell-based
How it was run: as §5

Row | inhibition | SMILES
36 | 83% | C[C@]12CC[C@@H]3c4ccc(O)cc4CC[C@H]3[C@@H]1CCC2=O
37 | 14% | CCCCN(C)C(=O)CCCCCC[C@H]1C[C@@H]2[C@H](CC[C@]3(C)C(=O)CC[C@@H]23)c2ccc(O)cc21
38 | 28% | CCCCN(C)C(=O)CCCCCC[C@@H]1C[C@@H]2[C@H](CC[C@]3(C)[C@@H](O)CC[C@@H]23)c2cc(OC)c(O)cc21
